Assay results: ChEMBL document CHEMBL3286180, “Efficacious inhaled PDE4 inhibitors with low emetic potential and long duration of action for the treatment of COPD” (J Med Chem, 2014)
Converted amounts (≈) assume the structure as drawn. The source made the active and inactive calls. The rule behind the calls is not given here.

What was measured:
[1] = target: 3',5'-cyclic-AMP phosphodiesterase 4B (Homo sapiens, UniProt Q07343); test: Inhibition of human recombinant PDE4B using [3H]cAMP by packard topcount scintillation counting analysis
Chain of 3',5'-cyclic-AMP phosphodiesterase 4B (Q07343 whole entry): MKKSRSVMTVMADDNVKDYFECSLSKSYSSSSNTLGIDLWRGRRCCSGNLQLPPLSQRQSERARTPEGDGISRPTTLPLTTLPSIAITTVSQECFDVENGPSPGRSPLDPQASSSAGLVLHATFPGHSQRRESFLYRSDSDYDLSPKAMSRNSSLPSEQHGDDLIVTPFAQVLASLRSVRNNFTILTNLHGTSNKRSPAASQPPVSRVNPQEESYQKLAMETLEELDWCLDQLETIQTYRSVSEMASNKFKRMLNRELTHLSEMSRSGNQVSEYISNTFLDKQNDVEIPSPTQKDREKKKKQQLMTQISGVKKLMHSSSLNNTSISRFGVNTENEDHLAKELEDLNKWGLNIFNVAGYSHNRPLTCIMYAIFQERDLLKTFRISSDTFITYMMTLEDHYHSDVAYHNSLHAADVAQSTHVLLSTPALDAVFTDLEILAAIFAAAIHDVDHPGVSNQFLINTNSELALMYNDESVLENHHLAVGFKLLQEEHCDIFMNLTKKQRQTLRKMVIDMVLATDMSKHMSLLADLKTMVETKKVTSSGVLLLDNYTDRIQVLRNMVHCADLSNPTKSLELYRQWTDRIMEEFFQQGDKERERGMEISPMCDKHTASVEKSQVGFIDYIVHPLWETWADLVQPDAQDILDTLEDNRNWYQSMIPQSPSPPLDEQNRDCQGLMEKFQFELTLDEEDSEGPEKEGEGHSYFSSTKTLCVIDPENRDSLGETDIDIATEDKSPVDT

Cytochrome P450 1A2 = target: T1, Cytochrome P450 1A2 (Homo sapiens, UniProt P05177); test: Inhibition of CYP1A2 (unknown origin); type: ADME
T1 sequence (P05177 whole entry): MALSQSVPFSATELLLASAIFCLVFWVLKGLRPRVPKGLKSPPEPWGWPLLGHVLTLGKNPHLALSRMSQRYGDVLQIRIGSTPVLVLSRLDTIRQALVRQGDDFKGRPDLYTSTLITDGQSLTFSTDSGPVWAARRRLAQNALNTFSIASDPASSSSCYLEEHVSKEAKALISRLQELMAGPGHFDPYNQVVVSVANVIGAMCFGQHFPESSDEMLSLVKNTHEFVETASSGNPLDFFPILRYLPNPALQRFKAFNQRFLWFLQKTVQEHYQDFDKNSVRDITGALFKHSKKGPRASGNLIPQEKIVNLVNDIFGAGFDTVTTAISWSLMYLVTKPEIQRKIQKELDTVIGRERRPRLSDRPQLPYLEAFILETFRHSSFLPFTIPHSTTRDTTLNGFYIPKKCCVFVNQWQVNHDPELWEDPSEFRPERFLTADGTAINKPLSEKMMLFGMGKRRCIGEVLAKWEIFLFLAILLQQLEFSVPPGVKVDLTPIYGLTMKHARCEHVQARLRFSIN

Cytochrome P450 2C19 = Cytochrome P450 2C19 (Homo sapiens, UniProt P33261); test: Inhibition of CYP2C19 (unknown origin); type: ADME
Chain of Cytochrome P450 2C19 (P33261 whole entry): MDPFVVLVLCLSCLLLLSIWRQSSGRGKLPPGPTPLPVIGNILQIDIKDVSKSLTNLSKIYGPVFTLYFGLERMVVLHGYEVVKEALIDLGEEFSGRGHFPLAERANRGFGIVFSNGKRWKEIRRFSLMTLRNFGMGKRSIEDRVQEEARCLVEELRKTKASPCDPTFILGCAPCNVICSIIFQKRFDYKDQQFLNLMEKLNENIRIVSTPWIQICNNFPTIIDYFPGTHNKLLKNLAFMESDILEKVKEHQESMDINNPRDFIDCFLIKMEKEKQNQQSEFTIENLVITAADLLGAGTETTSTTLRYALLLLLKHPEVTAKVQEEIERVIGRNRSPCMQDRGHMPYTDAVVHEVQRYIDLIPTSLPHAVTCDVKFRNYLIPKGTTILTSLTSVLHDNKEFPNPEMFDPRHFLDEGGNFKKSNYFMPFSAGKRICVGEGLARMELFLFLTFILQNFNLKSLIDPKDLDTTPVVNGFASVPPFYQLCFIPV

[2] = Lipophilicity, log D of the compound; type: physicochemical; details: octanol/water
PBMC = test: Antiinflammatory activity in human PBMC assessed as inhibition of LPS-induced TNFalpha production after 20 hrs by fluorescence linked immunosorbant assay; type: functional, cell-based
[3] = Aqueous solubility of the compound at pH 7.4; type: physicochemical; details: aqueous medium
[4] = Fraction unbound in human plasma; type: ADME, cell-free
Rattus norvegicus [5] = test: Antiinflammatory activity in Sprague-Dawley rat assessed as inhibition of LPS-induced bronchoalveolar lavage neutrophils measured as LPS duration at 0.1 mg/ml, inhalation administered as nebulized suspension; type: functional, organism-based
In short: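 Duration protocol: rats received a nose-only inhalation of nebulized aqueous compound solution 12 h before LPS challenge. Dose is expressed as mg/mL nebulizer concentration. Readout was LPS-induced pulmonary neutrophilia, with terminal lung concentration (nM) measured. Groups held 8−10 animals per treatment.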

Cytochrome P450 2C9 = Cytochrome P450 2C9 (Homo sapiens, UniProt P11712); test: Inhibition of CYP2C9 (unknown origin); type: ADME
Chain of Cytochrome P450 2C9 (P11712 whole entry): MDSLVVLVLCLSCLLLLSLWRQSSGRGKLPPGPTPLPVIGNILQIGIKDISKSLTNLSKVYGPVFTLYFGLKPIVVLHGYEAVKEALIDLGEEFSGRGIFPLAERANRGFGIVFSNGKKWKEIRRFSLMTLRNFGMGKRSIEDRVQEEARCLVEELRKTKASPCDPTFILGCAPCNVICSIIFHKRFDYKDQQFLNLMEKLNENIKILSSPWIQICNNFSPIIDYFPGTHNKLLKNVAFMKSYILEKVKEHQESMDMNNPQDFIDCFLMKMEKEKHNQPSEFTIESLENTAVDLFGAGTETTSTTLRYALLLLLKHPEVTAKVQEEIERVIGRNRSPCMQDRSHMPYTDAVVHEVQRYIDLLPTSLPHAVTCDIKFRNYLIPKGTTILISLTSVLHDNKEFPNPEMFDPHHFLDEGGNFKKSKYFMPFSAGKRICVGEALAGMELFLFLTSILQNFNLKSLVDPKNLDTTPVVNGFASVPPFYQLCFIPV

[6] = Half life in rat at 1 mg/kg, iv; type: ADME, organism-based; set-up: dose 1 mg/kg, route intravenous; details: in vivo
In short: (§1)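 Rat pharmacokinetics were run at 1 mg/kg, given iv or by intratracheal instillation, with 2−3 animals per study.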

Rattus norvegicus [7] = test: Apparent volume of distribution in rat at 1 mg/kg, iv; type: ADME, organism-based; set-up: dose 1 mg/kg, route intravenous; details: in vivo; in short: as §1
[8] = Clearance in rat at 1 mg/kg, iv; type: ADME, organism-based; set-up: dose 1 mg/kg, route intravenous; details: in vivo; in short: as §1
[9] = Volume of distribution at steady state in rat at 1 mg/kg, iv; type: ADME, organism-based; set-up: dose 1 mg/kg, route intravenous; details: in vivo, read-out: Vdss
Cytochrome P450 2D6 = Cytochrome P450 2D6 (Homo sapiens, UniProt P10635); test: Inhibition of CYP2D6 (unknown origin); type: ADME
Chain of Cytochrome P450 2D6 (P10635 whole entry): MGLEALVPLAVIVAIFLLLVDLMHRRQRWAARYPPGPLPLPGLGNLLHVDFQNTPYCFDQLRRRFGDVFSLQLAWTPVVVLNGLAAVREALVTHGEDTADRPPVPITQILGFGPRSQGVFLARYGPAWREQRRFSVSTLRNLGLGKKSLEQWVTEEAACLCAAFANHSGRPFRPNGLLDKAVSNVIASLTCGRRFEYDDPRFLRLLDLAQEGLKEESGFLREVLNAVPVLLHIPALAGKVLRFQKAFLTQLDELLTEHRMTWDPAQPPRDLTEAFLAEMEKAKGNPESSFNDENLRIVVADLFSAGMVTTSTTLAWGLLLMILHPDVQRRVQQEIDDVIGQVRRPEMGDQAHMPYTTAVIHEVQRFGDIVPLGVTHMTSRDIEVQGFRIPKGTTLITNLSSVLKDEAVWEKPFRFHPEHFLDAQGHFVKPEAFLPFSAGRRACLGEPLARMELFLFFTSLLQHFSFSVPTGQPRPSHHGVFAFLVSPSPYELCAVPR

Cytochrome P450 3A4 = Cytochrome P450 3A4 (Homo sapiens, UniProt P08684); test: Inhibition of CYP3A4 (unknown origin); type: ADME
Chain of Cytochrome P450 3A4 (P08684 whole entry): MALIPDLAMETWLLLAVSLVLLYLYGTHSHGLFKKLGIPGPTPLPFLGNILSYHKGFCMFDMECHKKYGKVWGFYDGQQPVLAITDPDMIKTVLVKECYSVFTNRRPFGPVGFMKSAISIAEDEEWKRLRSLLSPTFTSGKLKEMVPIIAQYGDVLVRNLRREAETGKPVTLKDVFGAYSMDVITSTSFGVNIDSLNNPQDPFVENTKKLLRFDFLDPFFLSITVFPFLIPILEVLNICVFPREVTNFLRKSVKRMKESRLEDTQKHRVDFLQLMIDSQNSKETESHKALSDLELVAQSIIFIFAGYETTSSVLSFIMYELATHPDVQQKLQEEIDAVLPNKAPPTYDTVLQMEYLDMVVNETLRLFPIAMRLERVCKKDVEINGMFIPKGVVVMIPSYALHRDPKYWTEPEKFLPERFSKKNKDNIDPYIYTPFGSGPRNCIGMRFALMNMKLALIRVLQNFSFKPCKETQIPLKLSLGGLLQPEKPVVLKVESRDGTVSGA

Rattus norvegicus [10] = test: Antiinflammatory activity in Sprague-Dawley rat assessed as inhibition of LPS-induced bronchoalveolar lavage neutrophils at 0.03 mg/ml, inhalation administered as nebulized suspension; type: functional, organism-based
In short: (§2)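 Rats were given the compound as an aqueous nebulized aerosol by nose-only inhalation 30 min before LPS challenge. Dose is expressed as mg/mL nebulizer concentration. Lung neutrophilia was the readout, and terminal lung concentration (nM) was measured. Groups held 8−10 animals per treatment.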

Rattus norvegicus [11] = test: Antiinflammatory activity in nasally dosed Sprague-Dawley rat assessed as inhibition of LPS-induced bronchoalveolar lavage neutrophils measured as nebulizer concentration administered as […]; type: functional
In short: (§3)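 ED80 was derived from the nose-only nebulized-solution dose response in rats dosed 30 min before LPS challenge, with neutrophilia as the readout. ED80 is given as nebulizer concentration, as the matching terminal total lung concentration, and as lung deposited dose estimated from measured filter sample and terminal lung levels.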

Rattus norvegicus [12] = test: Antiinflammatory activity in nasally dosed Sprague-Dawley rat assessed as inhibition of LPS-induced bronchoalveolar lavage neutrophils measured as lung concentration administered as […]; type: functional; in short: as §3
Rattus norvegicus [13] = test: Antiinflammatory activity in nasally dosed Sprague-Dawley rat assessed as inhibition of LPS-induced bronchoalveolar lavage neutrophils measured as lung deposited dose administered as […]; type: functional; in short: as §3
Rattus norvegicus [14] = test: Antiinflammatory activity in Sprague-Dawley rat assessed as inhibition of LPS-induced bronchoalveolar lavage neutrophils at 0.01 mg/ml, inhalation administered as nebulized suspension; type: functional; in short: as §2

| SMILES | IC50 [1] | logD [2] | IC50 (PBMC) | solubility [3] | fraction unbound [4] | other results |
| --- | --- | --- | --- | --- | --- | --- |
| O=C(N[C@H]1CC[C@@H](NC(=O)c2cc(F)cnc2Oc2cccc(-c3ccc(O)cc3CN3CCOCC3)c2)CC1)c1cncc(O)c1 | 2.51 nM |  |  |  |  |  |
| C[C@@H]1CN(Cc2ccc(-c3cccc(Oc4ncc(F)cc4C(=O)N[C@H]4CC[C@@H](NC(=O)c5ncccc5O)CC4)c3)cc2)C[C@H](C)N1 | 0.126 nM |  |  |  |  |  |
| Cc1cc(C(=O)N[C@H]2CC[C@@H](NC(=O)c3cc(F)cnc3Oc3cccc(-c4ccc(CCN5CCC(N6CCCC6)CC5)cc4)c3)CC2)nn1C | 0.0398 nM | 2.4 | 0.0316 nM | 120 µM (≈ 84.9 µg/mL) | 0.042 | IC50 (Cytochrome P450 1A2): > 1000 nM; IC50 (Cytochrome P450 2C19): > 1000 nM; inhibition (Rattus norvegicus [5]): Active; IC50 (Cytochrome P450 2C9): > 1000 nM; half-life [6]: 9 h; Vz/F (Rattus norvegicus [7]): 59 L/kg; clearance [8]: 74 mL/min/kg; Vd [9]: 44 L/kg; IC50 (Cytochrome P450 2D6): > 1000 nM; IC50 (Cytochrome P450 3A4): > 1000 nM |
| C[C@@H]1CN(Cc2ccc(-c3cccc(Oc4ncc(F)cc4C(=O)N[C@H]4CC[C@@H](NC(=O)c5cc6ccccn6n5)CC4)c3)cc2)C[C@H](C)N1 |  | 2.7 | 0.0794 nM | 580 µM (≈ 392 µg/mL) | 0.045 | inhibition (Rattus norvegicus [10]): Active; IC50 (Cytochrome P450 2C9): > 1000 nM; half-life [6]: 5.8 h; Vz/F (Rattus norvegicus [7]): 30 L/kg; clearance [8]: 58 mL/min/kg; Vd [9]: 13 L/kg; IC50 (Cytochrome P450 3A4): 398 nM |
| Cc1cc(C)n2ncc(C(=O)N[C@H]3CC[C@@H](NC(=O)c4cc(F)cnc4Oc4cccc(-c5ccc(O)cc5CN5CCOCC5)c4)CC3)c2n1 | 0.0501 nM |  |  |  |  |  |
| Cc1cc(C(=O)N[C@H]2CC[C@@H](NC(=O)c3cc(F)cnc3Oc3cccc(-c4ccc(CCCN5C[C@@H](C)N[C@@H](C)C5)cc4)c3)CC2)nn1C | 0.02 nM | 2.6 | 0.0631 nM | 130 µM (≈ 88.6 µg/mL) | 0.045 | ED80 (Rattus norvegicus [11]): 50 µg/mL (≈ 73.3 µM); IC50 (Cytochrome P450 1A2): > 1000 nM; IC50 (Cytochrome P450 2C19): > 1000 nM; ED80 (Rattus norvegicus [12]): 60 nM; inhibition (Rattus norvegicus [10]): Active; inhibition (Rattus norvegicus [5]): Active; IC50 (Cytochrome P450 2C9): > 1000 nM; half-life [6]: 7 h; Vz/F (Rattus norvegicus [7]): 41 L/kg; ED80 (Rattus norvegicus [13]): 0.6 µg/kg; clearance [8]: 68 mL/min/kg; Vd [9]: 21 L/kg; IC50 (Cytochrome P450 2D6): > 1000 nM; IC50 (Cytochrome P450 3A4): > 1000 nM |
| Cc1cc(C(=O)N[C@H]2CC[C@@H](NC(=O)c3cc(F)cnc3Oc3cccc(-c4cc(O)cc(CN5C[C@@H](C)N[C@@H](C)C5)c4)c3)CC2)nn1C |  | 2.2 | 0.398 nM | > 1500 µM | 0.35 |  |
| Cc1cc(C(=O)N[C@H]2CC[C@@H](NC(=O)c3cc(F)cnc3Oc3cccc(-c4ccc(O)c(CN5C[C@@H](C)N[C@@H](C)C5)c4)c3)CC2)nn1C |  | 2.3 | 0.0316 nM | 970 µM (≈ 650 µg/mL) | 0.16 |  |
| Cc1cc(C(=O)N[C@H]2CC[C@@H](NC(=O)c3cc(F)cnc3Oc3cccc(-c4ccc(CN5C[C@@H](C)N[C@@H](C)C5)cc4)c3)CC2)nn1C |  | 2.4 | 0.1 nM | 1300 µM (≈ 850 µg/mL) | 0.11 |  |
| O=C(N[C@H]1CC[C@@H](NC(=O)c2nc3ccccc3[nH]c2=O)CC1)c1cc(F)cnc1Oc1cccc(-c2ccc(O)cc2CN2CCOCC2)c1 | 0.316 nM |  |  |  |  |  |
| Cc1cc(C(=O)N[C@H]2CC[C@@H](NC(=O)c3cc(F)cnc3Oc3cccc(-c4cccc(CN5C[C@@H](C)N[C@@H](C)C5)c4)c3)CC2)nn1C |  | 2.1 | 0.0794 nM | > 1500 µM | 0.18 |  |
| Cc1cc(C(=O)N[C@H]2CC[C@@H](NC(=O)c3cc(F)cnc3Oc3cccc(-c4cccc(CN5C[C@@H](C)N[C@@H](C)C5)c4O)c3)CC2)nn1C |  | 2.8 | 3.16 nM | 470 µM (≈ 315 µg/mL) | 0.091 |  |
| CN(C)Cc1cc(O)ccc1-c1cccc(Oc2ncc(F)cc2C(=O)N[C@H]2CC[C@@H](NC(=O)c3cccc4oc(=O)[nH]c34)CC2)c1 | 20 nM |  |  |  |  |  |
| Cc1csc(C(=O)N[C@H]2CC[C@@H](NC(=O)c3cc(F)cnc3Oc3cccc(-c4ccc(CN5C[C@@H](C)N[C@@H](C)C5)cc4)c3)CC2)n1 | 0.0316 nM |  |  |  |  |  |
| Cc1csc(C(=O)N[C@H]2CC[C@@H](NC(=O)c3cc(F)cnc3Oc3cccc(-c4ccc(CN5C[C@@H](C)N[C@@H](C)C5)cc4CN4CCOCC4)c3)CC2)n1.O=C(O)C(F)(F)F |  |  |  | > 1400 µM |  |  |
| Cc1csc(C(=O)N[C@H]2CC[C@@H](NC(=O)c3cc(F)cnc3Oc3cccc(-c4ccc(CN5C[C@@H](C)N[C@@H](C)C5)cc4CN4CCOCC4)c3)CC2)n1 |  |  |  |  |  | inhibition (Rattus norvegicus [10]): Active; inhibition (Rattus norvegicus [14]): Active |
| Cc1cccc2nc(C(=O)N[C@H]3CC[C@@H](NC(=O)c4cc(F)cnc4Oc4cccc(-c5ccc(CN6C[C@@H](C)N[C@@H](C)C6)cc5)c4)CC3)cn12 |  | 2.7 | 0.126 nM | 460 µM (≈ 317 µg/mL) | 0.012 | IC50 (Cytochrome P450 1A2): > 1000 nM; IC50 (Cytochrome P450 2C19): > 1000 nM; IC50 (Cytochrome P450 2C9): > 1000 nM; half-life [6]: 5.3 h; Vz/F (Rattus norvegicus [7]): 28 L/kg; clearance [8]: 61 mL/min/kg; Vd [9]: 14 L/kg; IC50 (Cytochrome P450 2D6): > 1000 nM; IC50 (Cytochrome P450 3A4): > 1000 nM |
| CN(C)Cc1cc(O)ccc1-c1cccc(Oc2ncc(F)cc2C(=O)N[C@H]2CC[C@@H](NC(=O)c3cccc4ocnc34)CC2)c1 | 0.316 nM |  |  |  |  |  |
| Cc1nc(C(=O)N[C@H]2CC[C@@H](NC(=O)c3cc(F)cnc3Oc3cccc(-c4ccc(CN5C[C@@H](C)N[C@@H](C)C5)cc4)c3)CC2)cs1 |  |  |  |  |  | pIC50 [1]: 10.2 |
| Cc1cc(C(=O)N[C@H]2CC[C@@H](NC(=O)c3cc(F)cnc3Oc3cccc(-c4ccc(CN5C[C@@H](C)N[C@@H](C)C5)c(O)c4)c3)CC2)nn1C |  | 2.4 |  | 890 µM (≈ 596 µg/mL) | 0.12 |  |
